Assay results from ChEMBL document CHEMBL3351998, “Discovery of potent and specific dihydroisoxazole inhibitors of human transglutaminase 2” (J Med Chem, 2014).

Legend:
[1] = molecular target: T1, Coagulation factor XIII A chain (Homo sapiens) (UniProt P00488); test: Inhibition of human factor 13a using QEQVSPLSLLK peptide substrate assessed as Kinh/Ki ratio by GDH coupled assay
T1 sequence (whole entry): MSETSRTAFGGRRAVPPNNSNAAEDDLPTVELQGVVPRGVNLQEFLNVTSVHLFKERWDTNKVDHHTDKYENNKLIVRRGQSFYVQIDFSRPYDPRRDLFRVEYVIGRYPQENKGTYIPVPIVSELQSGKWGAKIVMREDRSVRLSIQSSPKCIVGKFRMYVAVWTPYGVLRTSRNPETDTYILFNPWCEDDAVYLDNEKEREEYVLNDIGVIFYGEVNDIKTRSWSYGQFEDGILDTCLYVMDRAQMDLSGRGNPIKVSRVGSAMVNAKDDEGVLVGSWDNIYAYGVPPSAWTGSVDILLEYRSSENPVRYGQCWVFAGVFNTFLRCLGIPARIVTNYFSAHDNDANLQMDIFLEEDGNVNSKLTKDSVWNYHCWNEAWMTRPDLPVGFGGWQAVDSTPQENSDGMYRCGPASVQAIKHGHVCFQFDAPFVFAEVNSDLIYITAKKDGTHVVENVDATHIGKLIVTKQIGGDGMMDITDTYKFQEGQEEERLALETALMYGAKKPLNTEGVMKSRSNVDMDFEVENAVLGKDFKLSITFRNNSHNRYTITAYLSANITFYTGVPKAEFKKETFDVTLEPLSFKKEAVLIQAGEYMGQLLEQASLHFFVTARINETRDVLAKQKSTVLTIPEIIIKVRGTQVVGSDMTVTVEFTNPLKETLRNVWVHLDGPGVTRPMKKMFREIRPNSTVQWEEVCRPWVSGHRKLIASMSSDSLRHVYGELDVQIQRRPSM

[2] = molecular target: T2, Protein-glutamine gamma-glutamyltransferase (Homo sapiens) (UniProt P21980); test: Inhibition of human transglutaminase 2 using ((benzyloxy)carbony l)-L-glutaminylglycine peptide substrate assessed as Kinh/Ki ratio by GDH coupled assay
T2 sequence (whole entry): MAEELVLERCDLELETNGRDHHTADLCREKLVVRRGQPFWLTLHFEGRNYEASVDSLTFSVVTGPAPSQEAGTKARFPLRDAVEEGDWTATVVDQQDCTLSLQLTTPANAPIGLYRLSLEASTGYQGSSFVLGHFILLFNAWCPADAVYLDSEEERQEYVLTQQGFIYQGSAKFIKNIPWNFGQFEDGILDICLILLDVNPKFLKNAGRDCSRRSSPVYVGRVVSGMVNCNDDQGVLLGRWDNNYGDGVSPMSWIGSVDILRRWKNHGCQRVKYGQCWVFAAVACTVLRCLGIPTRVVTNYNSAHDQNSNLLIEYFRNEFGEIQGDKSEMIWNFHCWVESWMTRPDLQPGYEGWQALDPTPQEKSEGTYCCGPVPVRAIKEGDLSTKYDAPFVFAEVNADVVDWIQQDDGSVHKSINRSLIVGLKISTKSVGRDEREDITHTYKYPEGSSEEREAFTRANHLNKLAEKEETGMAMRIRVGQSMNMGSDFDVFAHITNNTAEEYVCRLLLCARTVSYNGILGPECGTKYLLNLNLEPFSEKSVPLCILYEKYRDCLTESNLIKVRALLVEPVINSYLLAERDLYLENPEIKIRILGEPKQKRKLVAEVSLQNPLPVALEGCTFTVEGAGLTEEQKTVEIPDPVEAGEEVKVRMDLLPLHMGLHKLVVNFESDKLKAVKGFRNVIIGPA
Outline: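 Human TG2 (V224G variant) or codon-optimized murine TG2, E. coli-expressed, final ~0.34 and 0.22 μM respectively. Buffer: 200 mM MOPS pH 7.2, 5 mM CaCl2, 10 mM α-ketoglutarate, 300 μM NADH, 36 U/mL bovine GDH. Z-Gln-Gly at 10/20 mM. Inhibitors typically at 100/33.3/11.1/3.7 μM, 1% DMSO, added after ≥5 min pre-equilibration. A340 progress curves fitted to exponential decay; kinh/Ki from irreversible inhibition model.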

[3] = molecular target: T3, Protein-glutamine gamma-glutamyltransferase E (Homo sapiens) (UniProt Q08188); test: Inhibition of human transglutaminase 3 using ((benzyloxy)carbonyl)-L-glutaminyl-L-serine peptide substrate assessed as Kinh/Ki ratio by GDH coupled assay
T3 sequence (whole entry): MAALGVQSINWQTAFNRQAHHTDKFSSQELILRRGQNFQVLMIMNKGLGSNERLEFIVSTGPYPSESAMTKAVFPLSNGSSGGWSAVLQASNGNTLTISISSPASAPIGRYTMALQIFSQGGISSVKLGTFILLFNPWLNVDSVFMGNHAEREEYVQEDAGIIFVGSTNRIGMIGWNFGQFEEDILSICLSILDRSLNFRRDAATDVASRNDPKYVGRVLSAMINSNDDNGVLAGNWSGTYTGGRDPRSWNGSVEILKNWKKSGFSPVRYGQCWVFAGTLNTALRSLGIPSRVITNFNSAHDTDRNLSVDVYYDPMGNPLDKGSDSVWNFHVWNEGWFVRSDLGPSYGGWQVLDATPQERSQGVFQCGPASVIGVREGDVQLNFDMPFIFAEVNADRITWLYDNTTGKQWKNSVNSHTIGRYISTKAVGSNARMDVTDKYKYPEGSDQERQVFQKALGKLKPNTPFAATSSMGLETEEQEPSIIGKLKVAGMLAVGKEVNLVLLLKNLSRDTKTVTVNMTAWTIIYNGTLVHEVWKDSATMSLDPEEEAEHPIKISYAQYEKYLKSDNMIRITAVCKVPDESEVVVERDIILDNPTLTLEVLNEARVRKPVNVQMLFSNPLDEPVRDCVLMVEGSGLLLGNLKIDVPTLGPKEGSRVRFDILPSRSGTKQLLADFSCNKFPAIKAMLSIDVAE
Outline: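 His-tagged human TG3 activated by cathepsin L (1 μg per 25 μg TG3, MES pH 6.0, 30 min), then quenched with 50 μM E64 for 10 min. Final TG3 ~0.43 μM in 200 mM MOPS pH 7.2, 5 mM CaCl2, 10 mM α-ketoglutarate, 300 μM NADH, 36 U/mL GDH. Z-Gln-Ser at 20/40 mM. Enzyme pre-equilibrated 30 min before inhibitors (typically 100/33.3/11.1/3.7 μM) were added. A340 curves fitted; kinh/Ki from irreversible model.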

SMILES	Ratio [1]	Ratio [2]	Ratio [3]
O=C(NC[C@@H]1CC(Br)=NO1)[C@@H]1C[C@H](F)CN1C(=O)OCc1cnc2ccccc2c1	7	13.4	< 1
O=C(N[C@@H]1C[C@@H](C(=O)NC[C@@H]2CC(Br)=NO2)N(C(=O)OCc2cnc3ccccc3c2)C1)c1cccnc1	10.6	108	< 1
O=C(NC[C@@H]1CC(Br)=NO1)[C@@H]1C[C@@H](OCc2ccccc2)CN1C(=O)OCc1cnc2ccccc2c1	15.5	13.8	< 1
O=C(NC[C@@H]1CC(Br)=NO1)[C@@H]1CCCN1C(=O)OCc1cnc2ccccc2c1	8.3	16.9	< 1

Now from value to compound:

Ratio [1]	Ratio [2]	Ratio [3]	SMILES
25.4	48.6	< 1	O=C(NC[C@@H]1CC(Br)=NO1)[C@@H]1C[C@@H](c2ccccc2)CN1C(=O)OCc1cnc2ccccc2c1
38.7	91.1	< 1	O=C(NC[C@@H]1CC(Br)=NO1)[C@@H]1C[C@@H](c2ccc(O)cc2)CN1C(=O)OCc1cnc2ccccc2c1
11.1	12.5	< 1	O=C(NC[C@@H]1CC(Br)=NO1)[C@@H]1C[C@@H](O)CN1C(=O)OCc1cnc2ccccc2c1
9.4	56.4	< 1	O=C(N[C@@H]1C[C@@H](C(=O)NC[C@@H]2CC(Br)=NO2)N(C(=O)OCc2cnc3ccccc3c2)C1)c1ccc(O)cc1
